Results taken from ChEMBL document CHEMBL1155222, “Synthesis and anticancer activity of N-bis(trifluoromethyl)alkyl-N'-thiazolyl and N-bis(trifluoromethyl)alkyl-N'-benzothiazolyl ureas” (2009).
Activity calls are given as the source filed them. No cut-off for these calls is given here.

How the values were obtained:
Format in all cases: functional
NCI-H226 = experiment: Anticancer activity against human NCI-H226 cells after 48 hrs by sulforhodamine B assay
In short: (§1)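 NCI 60-cell-line screen. Cells grown in RPMI 1640 with 5% FBS and 2 mM L-glutamine, plated at 5000–40,000 cells/well, and preincubated 24 h at 37 °C under 5% CO2. Compounds were taken from DMSO stocks and tested at five final concentrations, 10^-4 to 10^-8 M, for 48 h. Cells were TCA-fixed, stained with 0.4% SRB, and read at 515 nm. GI50, TGI and LC50 were derived as log molar values.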

T47D = experiment: Anticancer activity against human T47D cells after 48 hrs by sulforhodamine B assay
In short: (§2)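 NCI 60-cell-line panel; cells grown in RPMI 1640 with 5% FBS and 2 mM L-glutamine, plated at 5000–40,000 cells/well and preincubated 24 h at 37 °C, 5% CO2. Compounds came from DMSO stocks diluted in medium with gentamicin and were tested at five final concentrations, 10^-4 to 10^-8 M, for 48 h. Cells were fixed with TCA, stained with SRB and read at 515 nm. GI50, TGI and LC50 were derived as log molar values.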

786-0 = experiment: Anticancer activity against human 786-0 cells after 48 hrs by sulforhodamine B assay; in short: as §1
HCC 2998 = experiment: Anticancer activity against human HCC2998 cells after 48 hrs by sulforhodamine B assay; in short: as §1
A549 = experiment: Anticancer activity against human A549 cells after 48 hrs by sulforhodamine B assay; in short: as §1
SF-539 = experiment: Anticancer activity against human SF539 cells after 48 hrs by sulforhodamine B assay; in short: as §1
MDA-N = experiment: Anticancer activity against human MDA-N cells after 48 hrs by sulforhodamine B assay; in short: as §1
EKVX = experiment: Anticancer activity against human EKVX cells after 48 hrs by sulforhodamine B assay; in short: as §1
SF-268 [1] = experiment: Anticancer activity against human SF268 cells after 48 hrs by sulforhodamine B assay; in short: as §1
SR = experiment: Anticancer activity against human SR cells after 48 hrs by sulforhodamine B assay; in short: as §2
MDA-MB-231 = experiment: Anticancer activity against human MDA-MB-231 cells after 48 hrs by sulforhodamine B assay; in short: as §1
HCT-15 = experiment: Anticancer activity against human HCT15 cells after 48 hrs by sulforhodamine B assay; in short: as §1
MDA-MB-435 = experiment: Anticancer activity against human MDA-MB-435 cells after 48 hrs by sulforhodamine B assay; in short: as §1
A498 = experiment: Anticancer activity against human A498 cells after 48 hrs by sulforhodamine B assay; in short: as §1
ACHN = experiment: Anticancer activity against human ACHN cells after 48 hrs by sulforhodamine B assay; in short: as §1
NCI-H23 = experiment: Anticancer activity against human NCI-H23 cells after 48 hrs by sulforhodamine B assay
In short: (§3)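 NCI 60-cell-line screen. Cells were grown in RPMI 1640 with 5% FBS and 2 mM L-glutamine, seeded at 5000–40,000 cells/well and preincubated 24 h at 37 °C, 5% CO2. Compounds in DMSO were diluted in medium with gentamicin and tested at five concentrations (10^-4 to 10^-8 M) for 48 h. Cells were then fixed with TCA, stained with SRB and read at 515 nm.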

OVCAR-5 = experiment: Anticancer activity against human OVCAR5 cells after 48 hrs by sulforhodamine B assay; in short: as §1
TK-10 = experiment: Anticancer activity against human TK10 cells after 48 hrs by sulforhodamine B assay; in short: as §2
COLO 205 = experiment: Anticancer activity against human COLO205 cells after 48 hrs by sulforhodamine B assay; in short: as §1
DU-145 = experiment: Anticancer activity against human DU145 cells after 48 hrs by sulforhodamine B assay; in short: as §1
BT-549 = experiment: Anticancer activity against human BT549 cells after 48 hrs by sulforhodamine B assay; in short: as §1
SNB-19 = experiment: Anticancer activity against human SNB19 cells after 48 hrs by sulforhodamine B assay; in short: as §2
UO-31 = experiment: Anticancer activity against human UO31 cells after 48 hrs by sulforhodamine B assay; in short: as §2
UACC-257 = experiment: Anticancer activity against human UACC257 cells after 48 hrs by sulforhodamine B assay; in short: as §2
HL-60(TB) = experiment: Anticancer activity against human HL-60(TB) cells after 48 hrs by sulforhodamine B assay; in short: as §3
Hs-578T = experiment: Anticancer activity against human Hs 578T cells after 48 hrs by sulforhodamine B assay; in short: as §1
SNB-75 = experiment: Anticancer activity against human SNB75 cells after 48 hrs by sulforhodamine B assay; in short: as §2
SK-OV-3 = experiment: Anticancer activity against human SKOV3 cells after 48 hrs by sulforhodamine B assay; in short: as §1
CAKI-1 = experiment: Anticancer activity against human Caki1 cells after 48 hrs by sulforhodamine B assay; in short: as §1
SW-620 = experiment: Anticancer activity against human SW620 cells after 48 hrs by sulforhodamine B assay; in short: as §2
SF-295 = experiment: Anticancer activity against human SF295 cells after 48 hrs by sulforhodamine B assay; in short: as §1
UACC-62 = experiment: Anticancer activity against human UACC62 cells after 48 hrs by sulforhodamine B assay; in short: as §2
HCT-116 = experiment: Anticancer activity against human HCT116 cells after 48 hrs by sulforhodamine B assay; in short: as §1
NCI/ADR-RES = experiment: Anticancer activity against human NCI/ADR-RES cells after 48 hrs by sulforhodamine B assay; in short: as §1
Malme-3M = experiment: Anticancer activity against human MALME-3M cells after 48 hrs by sulforhodamine B assay; in short: as §1
KM12 = experiment: Anticancer activity against human KM12 cells after 48 hrs by sulforhodamine B assay; in short: as §1
M14 = experiment: Anticancer activity against human M14 cells after 48 hrs by sulforhodamine B assay; in short: as §1
SN12C = experiment: Anticancer activity against human SN12C cells after 48 hrs by sulforhodamine B assay; in short: as §2
U-251 = experiment: Anticancer activity against human U251 cells after 48 hrs by sulforhodamine B assay; in short: as §2
CCRF-CEM = experiment: Anticancer activity against human CCRF-CEM cells after 48 hrs by sulforhodamine B assay; in short: as §1
MCF7 [2] = experiment: Anticancer activity against human MCF7 cells after 48 hrs by sulforhodamine B assay; in short: as §1
SK-MEL-5 = experiment: Anticancer activity against human SK-MEL-5 cells after 48 hrs by sulforhodamine B assay; in short: as §1
OVCAR-4 = experiment: Anticancer activity against human OVCAR4 cells after 48 hrs by sulforhodamine B assay; in short: as §1
RPMI8266 = experiment: Anticancer activity against human RPMI8266 cells after 48 hrs by sulforhodamine B assay; in short: as §1
PC-3 = experiment: Anticancer activity against human PC3 cells after 48 hrs by sulforhodamine B assay; in short: as §1
OVCAR-3 = experiment: Anticancer activity against human OVCAR-3 cells after 48 hrs by sulforhodamine B assay; in short: as §1
HT-29 = experiment: Anticancer activity against human HT-29 cells after 48 hrs by sulforhodamine B assay; in short: as §1
MOLT-4 = experiment: Anticancer activity against human MOLT4 cells after 48 hrs by sulforhodamine B assay; in short: as §1
SK-MEL-2 = experiment: Anticancer activity against human SK-MEL-2 cells after 48 hrs by sulforhodamine B assay; in short: as §1
OVCAR-8 = experiment: Anticancer activity against human OVCAR8 cells after 48 hrs by sulforhodamine B assay; in short: as §1
RXF 393 = experiment: Anticancer activity against human RXF393 cells after 48 hrs by sulforhodamine B assay; in short: as §1
LOX IMVI = experiment: Anticancer activity against human LOXIMVI cells after 48 hrs by sulforhodamine B assay; in short: as §1
K562 = experiment: Anticancer activity against human K562 cells after 48 hrs by sulforhodamine B assay; in short: as §1
HOP-62 = experiment: Anticancer activity against human HOP62 cells after 48 hrs by sulforhodamine B assay; in short: as §1
IGROV-1 = experiment: Anticancer activity against human IGROV1 cells after 48 hrs by sulforhodamine B assay; in short: as §1
NCI-H322M = experiment: Anticancer activity against human NCI-H322M cells after 48 hrs by sulforhodamine B assay; in short: as §1
SK-MEL-28 = experiment: Anticancer activity against human SK-MEL-28 cells after 48 hrs by sulforhodamine B assay; in short: as §1
HOP-92 = experiment: Anticancer activity against human HOP92 cells after 48 hrs by sulforhodamine B assay; in short: as §1
NCI-H522 = experiment: Anticancer activity against human NCI-H522 cells after 48 hrs by sulforhodamine B assay; in short: as §1
NCI-H460 [3] = experiment: Anticancer activity against human NCI-H460 cells after 48 hrs by sulforhodamine B assay; in short: as §1
SF-268 [4] = experiment: Anticancer activity against human SF268 cells assessed as cell growth at 100 uM after 48 hrs by Alamar blue assay relative to control; settings: SF-268, 48 h, read-out: Activity
In short: (§4)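 NCI one-dose pre-test on MCF7, NCI-H460 and SF-268. Cells were inoculated and preincubated, then exposed to a single 10^-4 M concentration for 48 h. End-point was alamar blue. Results are percent growth versus untreated control cells, with negative values indicating cell kill.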

NCI-H460 [5] = experiment: Anticancer activity against human NCI-H460 cells assessed as cell growth at 100 uM after 48 hrs by Alamar blue assay relative to control; settings: NCI-H460, 48 h, read-out: Activity; in short: as §4
MCF7 [6] = experiment: Anticancer activity against human MCF7 cells assessed as cell growth at 100 uM after 48 hrs by Alamar blue assay relative to control; settings: MCF7, 48 h, read-out: Activity; in short: as §4

For FC(F)(F)C(=Cc1nc2ccccc2s1)C(F)(F)F, the logGI50 (NCI-H226) was “inactive”, the logGI50 (T47D) was “inactive” and the logGI50 (786-0) was “inactive”. For the same compound, the logGI50 (HCC 2998) was “inactive”, the logGI50 (A549) was “inactive” and the logGI50 (SF-539) was “inactive”. For the same compound, the logGI50 (MDA-N) was “inactive”, the logGI50 (EKVX) was “inactive” and the logGI50 (SF-268 [1]) was “inactive”. For the same compound, the logGI50 (SR) was “inactive”, the logGI50 (MDA-MB-231) was “inactive” and the logGI50 (HCT-15) was “inactive”. For the same compound, the logGI50 (MDA-MB-435) was “inactive”, the logGI50 (A498) was “inactive” and the logGI50 (ACHN) was “inactive”. For the same compound, the logGI50 (NCI-H23) was “inactive”, the logGI50 (OVCAR-5) was “inactive” and the logGI50 (TK-10) was “inactive”. The logGI50 (COLO 205) was “inactive”, the logGI50 (DU-145) was “inactive” and the logGI50 (BT-549) was “inactive”. For the same compound, the logGI50 (SNB-19) was “inactive”, the logGI50 (UO-31) was “inactive” and the logGI50 (UACC-257) was “inactive”. For the same compound, the logGI50 (HL-60(TB)) was “inactive”, the logGI50 (Hs-578T) was “inactive” and the logGI50 (SNB-75) was “inactive”. For the same compound, the logGI50 (SK-OV-3) was “inactive”, the logGI50 (CAKI-1) was “inactive” and the logGI50 (SW-620) was “inactive”. For the same compound, the logGI50 (SF-295) was “inactive”, the logGI50 (UACC-62) was “inactive” and the logGI50 (HCT-116) was “inactive”. For the same compound, the logGI50 (NCI/ADR-RES) was “inactive”, the logGI50 (Malme-3M) was “inactive” and the logGI50 (KM12) was “inactive”. The logGI50 (M14) was “inactive”, the logGI50 (SN12C) was “inactive” and the logGI50 (U-251) was “inactive”. For the same compound, the logGI50 (CCRF-CEM) was “inactive”, the logGI50 (MCF7 [2]) was “inactive” and the logGI50 (SK-MEL-5) was “inactive”. The logGI50 (OVCAR-4) was “inactive”, the logGI50 (RPMI8266) was “inactive” and the logGI50 (PC-3) was “inactive”. The logGI50 (OVCAR-3) was “inactive”, the logGI50 (HT-29) was “inactive” and the logGI50 (MOLT-4) was “inactive”. For the same compound, the logGI50 (SK-MEL-2) was “inactive”, the logGI50 (OVCAR-8) was “inactive” and the logGI50 (RXF 393) was “inactive”. The logGI50 (LOX IMVI) was “inactive”, the logGI50 (K562) was “inactive” and the logGI50 (HOP-62) was “inactive”. For the same compound, the logGI50 (IGROV-1) was “inactive”, the logGI50 (NCI-H322M) was “inactive” and the logGI50 (SK-MEL-28) was “inactive”. For the same compound, the logGI50 (HOP-92) was “inactive”, the logGI50 (NCI-H522) was “inactive” and the logGI50 (NCI-H460 [3]) was “inactive”.
CC(NC(=O)Nc1nccs1)(C(F)(F)F)C(F)(F)F showed a growth at 100 µM (SF-268 [4]) of 74%, a growth at 100 µM (NCI-H460 [5]) of 49% and a growth at 100 µM (MCF7 [6]) of 59%.
